According to ChEMBL document CHEMBL1153840, “Targeting of the Brucella suis virulence factor histidinol dehydrogenase by histidinol analogues results in inhibition of intramacrophagic multiplication of the pathogen” (Antimicrob Agents Chemother, 2007):
Calls of active or inactive are those of the source. No cut-off for these calls is given here.

What was measured:
[1] = test system: Brucella suis; experiment: Inhibition of intracellular replication of Brucella suis 1330 in human THP1 cells assessed as reduction in number of viable intracellular bacteria at 25 uM treated 90 mins postinfection measured 24 hrs postinfection relative to control; format: functional, organism-based; settings: THP-1
[2] = test system: THP-1; experiment: Toxicity against human THP1 cells at 25 uM after 48 hrs by trypan blue exclusion method; format: cell-based; settings: thp-1, 48 h
Outline: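 Infected THP1 macrophage-like cells are stained with trypan blue at 48 h postinfection, at the drug concentrations used in the intracellular assay.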

[3] = test system: Brucella suis; experiment: Antibacterial activity against Brucella suis 1330 assessed as reduction in bacterial growth in minimal medium after 96 hrs relative to control; format: functional
[4] = test system: Brucella suis; experiment: Antibacterial activity against Brucella suis 1330 assessed as reduction in bacterial intramacrophagic multiplication in human THP1 cells at 25 uM treated 90 mins postinfection measured 24 hrs postinfection relative to control; format: functional, THP-1
[5] = test system: Brucella suis; experiment: Antibacterial activity against Brucella suis 1330 in minimal medium at 100 uM after 96 hrs; format: functional, organism-based
[6] = test system: Brucella suis; experiment: Antibacterial activity against Brucella suis 1330 in minimal medium after 96 hrs; format: functional, organism-based
[7] = target: T1, Histidinol dehydrogenase (Brucella suis biovar 1 (strain 1330), UniProt Q8G2R2); experiment: Inhibition of Brucella suis histidinol dehydrogenase
T1 sequence (Q8G2R2 whole entry): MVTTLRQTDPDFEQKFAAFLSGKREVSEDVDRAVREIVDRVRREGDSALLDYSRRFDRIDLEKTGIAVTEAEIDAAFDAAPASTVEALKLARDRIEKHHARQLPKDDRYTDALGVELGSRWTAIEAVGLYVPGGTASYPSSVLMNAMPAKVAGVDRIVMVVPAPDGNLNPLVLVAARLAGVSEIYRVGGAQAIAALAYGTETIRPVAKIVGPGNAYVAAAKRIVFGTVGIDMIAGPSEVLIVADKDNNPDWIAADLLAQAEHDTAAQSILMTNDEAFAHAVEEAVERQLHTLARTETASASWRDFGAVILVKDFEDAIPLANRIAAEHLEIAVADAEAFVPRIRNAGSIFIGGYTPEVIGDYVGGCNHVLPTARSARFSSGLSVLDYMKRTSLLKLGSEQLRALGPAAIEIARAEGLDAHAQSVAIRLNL

[8] = test system: Brucella suis; experiment: Growth inhibition of Brucella suis 1330 in minimal medium containing 1 mM histidine at 100 uM after 96 hrs; format: functional, organism-based
[9] = test system: Brucella suis; experiment: Growth inhibition of Brucella suis 1330 in minimal medium devoid of 1 mM histidine at 100 uM after 96 hrs; format: functional, organism-based

SMILES | Activity [1] | Activity [2] | fold change (FC) [3] | fold change (FC) [4] | inhibition [5] | inhibition [6] | IC50 [7] [nM] | Activity [8] | Activity [9]
Cl.Cl.N[C@@H](Cc1c[nH]cn1)C(=O)Cc1ccc(Br)cc1 | Active | Non-toxic | 12 | 50 | Active | Dose-dependent effect | – | – | –
Cl.Cl.N[C@@H](Cc1c[nH]cn1)C(=O)Cc1c(F)c(F)c(F)c(F)c1F | – | – | 12 | – | – | – | 6 | – | –
Cc1ccc(CC(=O)[C@@H](N)Cc2c[nH]cn2)cc1.Cl.Cl | – | – | 12 | – | – | – | 6 | – | –
Cl.Cl.N[C@@H](Cc1c[nH]cn1)C(=O)Cc1cccc2ccccc12 | – | – | 12 | – | – | – | 6 | – | –
Cl.Cl.N[C@@H](Cc1c[nH]cn1)C(=O)Cc1ccccc1 | – | – | 12 | – | – | – | 6 | – | –
Cl.Cl.N[C@@H](Cc1c[nH]cn1)C(=O)Cc1ccc(OCc2ccccc2)cc1 | Active | – | 12 | – | – | – | – | – | –
Cl.Cl.N[C@@H](Cc1c[nH]cn1)C(=O)Cc1ccc(F)cc1 | – | – | 12 | – | Active | – | 6 | – | –
COc1ccc(CC(=O)[C@@H](N)Cc2c[nH]cn2)cc1.Cl.Cl | – | – | 12 | – | – | – | 6 | – | –
Cl.Cl.N[C@@H](Cc1c[nH]cn1)C(=O)Cc1ccc(Cl)cc1 | Active | Non-toxic | 12 | 50 | Active | Dose-dependent effect | 6 | – | –
Cl.Cl.N[C@@H](Cc1c[nH]cn1)C(=O)Cc1ccc2ccccc2c1 | Active | Non-toxic | 12 | 50 | Active | Dose-dependent effect | 6 | – | –
Cl.Cl.N[C@@H](Cc1c[nH]cn1)C(=O)Cc1ccc(Oc2ccccc2)cc1 | – | – | 12 | – | – | – | 6 | – | –
Cl.Cl.N[C@@H](Cc1c[nH]cn1)C(=O)Cc1ccc2c(c1)OCO2 | – | – | 12 | – | – | – | 6 | – | –
Cl.Cl.N[C@@H](Cc1c[nH]cn1)C(=O)Cc1ccc(-c2ccccc2)cc1 | Active | Non-toxic | 12 | 50 | Active | Dose-dependent effect | 6 | inactive | Active
Cl.Cl.N[C@@H](Cc1c[nH]cn1)C(=O)Cc1ccc(Cl)c(Cl)c1 | – | – | 12 | – | – | – | 6 | – | –
Cl.Cl.N[C@@H](Cc1c[nH]cn1)C(=O)Cc1ccc(F)cc1F | – | – | 12 | – | – | – | 6 | – | –
